In ChEMBL document CHEMBL1147115 (2007):
In brackets after ≈: the same amount, converted by molar mass.

Tests used:
Klebsiella pneumoniae [1] = test: Antimicrobial activity against ESBL producing Klebsiella pneumoniae 263 isolate; assay type: functional
Klebsiella pneumoniae [2] = test: Antimicrobial activity against ESBL producing Klebsiella pneumoniae 230 isolate; assay type: functional
Escherichia coli [3] = test: Antimicrobial activity against ESBL producing Escherichia coli 321 isolate infected thigh infection model ICR mouse; assay type: functional, Thigh muscle
Method in brief: (§1)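 Female ICR mice (~25 g) were made neutropenic with cyclophosphamide ip (150 and 100 mg/kg, days −4 and −1) and renally impaired with uranyl nitrate 5 mg/kg ip (day −3). Each thigh got 0.1 ml of 10^5 CFU/ml (or 10^7 for high inoculum) im 2 h pre-therapy. Human-simulated regimens were given sc, three mice per group, for 24 h. Efficacy was the log10 CFU/thigh change versus 0-h controls.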

Escherichia coli [4] = test: Antimicrobial activity against Escherichia coli ATCC 25922 isolate; assay type: functional
Klebsiella pneumoniae [5] = test: Antimicrobial activity against ESBL producing Klebsiella pneumoniae 262 isolate infected thigh infection model ICR mouse; assay type: functional, Thigh muscle; method in brief: as §1
Klebsiella pneumoniae [6] = test: Antimicrobial activity against ESBL producing Klebsiella pneumoniae 60 isolate; assay type: functional
Klebsiella pneumoniae [7] = test: Antimicrobial activity against ESBL producing Klebsiella pneumoniae 255 isolate; assay type: functional
Klebsiella pneumoniae [8] = test: Antimicrobial activity against ESBL producing Klebsiella pneumoniae 264 isolate infected thigh infection model ICR mouse; assay type: functional, Thigh muscle; method in brief: as §1
Klebsiella pneumoniae [9] = test: Antimicrobial activity against ESBL producing Klebsiella pneumoniae 256 isolate; assay type: functional
Klebsiella pneumoniae [10] = test: Antimicrobial activity against ESBL producing Klebsiella pneumoniae 260 isolate infected thigh infection model ICR mouse; assay type: functional, Thigh muscle; method in brief: as §1
Escherichia coli [11] = test: Antimicrobial activity against ESBL producing Escherichia coli 130 isolate; assay type: functional
Klebsiella pneumoniae [12] = test: Antimicrobial activity against ESBL producing Klebsiella pneumoniae 264 isolate; assay type: functional
Klebsiella pneumoniae [13] = test: Antimicrobial activity against ESBL producing Klebsiella pneumoniae 254 isolate infected thigh infection model ICR mouse; assay type: functional, Thigh muscle; method in brief: as §1
Klebsiella pneumoniae [14] = test: Antimicrobial activity against ESBL producing Klebsiella pneumoniae 260 isolate; assay type: functional
Klebsiella pneumoniae [15] = test: Antimicrobial activity against ESBL producing Klebsiella pneumoniae 268 isolate infected thigh infection model ICR mouse; assay type: functional, Thigh muscle; method in brief: as §1
Klebsiella pneumoniae [16] = test: Antimicrobial activity against ESBL producing Klebsiella pneumoniae 255 isolate infected thigh infection model ICR mouse; assay type: functional, Thigh muscle; method in brief: as §1
Klebsiella pneumoniae [17] = test: Antimicrobial activity against ESBL producing Klebsiella pneumoniae 259 isolate; assay type: functional
Escherichia coli [18] = test: Antimicrobial activity against ESBL producing Escherichia coli 310 isolate; assay type: functional
Klebsiella pneumoniae [19] = test: Antimicrobial activity against ESBL producing Klebsiella pneumoniae 265 isolate; assay type: functional
Klebsiella pneumoniae [20] = test: Antimicrobial activity against ESBL producing Klebsiella pneumoniae 261 isolate; assay type: functional
Klebsiella pneumoniae [21] = test: Antimicrobial activity against ESBL producing Klebsiella pneumoniae 266 isolate infected thigh infection model ICR mouse; assay type: functional, Thigh muscle; method in brief: as §1
Klebsiella pneumoniae [22] = test: Antimicrobial activity against ESBL producing Klebsiella pneumoniae 230 isolate infected thigh infection model ICR mouse; assay type: functional, Thigh muscle; method in brief: as §1
Escherichia coli [23] = test: Antimicrobial activity against ESBL producing Escherichia coli 315 isolate infected thigh infection model ICR mouse; assay type: functional, Thigh muscle; method in brief: as §1
Escherichia coli [24] = test: Antimicrobial activity against ESBL producing Escherichia coli 311 isolate infected thigh infection model ICR mouse; assay type: functional, Thigh muscle; method in brief: as §1
Escherichia coli [25] = test: Antimicrobial activity against ESBL producing Escherichia coli 318 isolate infected thigh infection model ICR mouse; assay type: functional, Thigh muscle; method in brief: as §1
Escherichia coli [26] = test: Antimicrobial activity against Escherichia coli ATCC 25922 isolate infected thigh infection model ICR mouse; assay type: functional, Thigh muscle; method in brief: as §1
Klebsiella pneumoniae [27] = test: Antimicrobial activity against ESBL producing Klebsiella pneumoniae 261 isolate infected thigh infection model ICR mouse; assay type: functional, Thigh muscle; method in brief: as §1
Escherichia coli [28] = test: Antimicrobial activity against ESBL producing Escherichia coli 321 isolate; assay type: functional
Escherichia coli [29] = test: Antimicrobial activity against ESBL producing Escherichia coli 243 isolate; assay type: functional
Escherichia coli [30] = test: Antimicrobial activity against ESBL producing Escherichia coli 320 isolate; assay type: functional
Klebsiella pneumoniae [31] = test: Antimicrobial activity against ESBL producing Klebsiella pneumoniae 257 isolate infected thigh infection model ICR mouse; assay type: functional, Thigh muscle; method in brief: as §1
Klebsiella pneumoniae [32] = test: Antimicrobial activity against ESBL producing Klebsiella pneumoniae 101 isolate; assay type: functional
Escherichia coli [33] = test: Antimicrobial activity against ESBL producing Escherichia coli 310 isolate infected thigh infection model ICR mouse; assay type: functional, Thigh muscle; method in brief: as §1
Escherichia coli [34] = test: Antimicrobial activity against ESBL producing Escherichia coli 133 isolate infected thigh infection model ICR mouse; assay type: functional, Thigh muscle; method in brief: as §1
Klebsiella pneumoniae [35] = test: Antimicrobial activity against ESBL producing Klebsiella pneumoniae 101 isolate infected thigh infection model ICR mouse; assay type: functional, Thigh muscle; method in brief: as §1
Klebsiella pneumoniae [36] = test: Antimicrobial activity against ESBL producing Klebsiella pneumoniae 225 isolate infected thigh infection model ICR mouse; assay type: functional, Thigh muscle; method in brief: as §1
Klebsiella pneumoniae [37] = test: Antimicrobial activity against ESBL producing Klebsiella pneumoniae 266 isolate; assay type: functional
Escherichia coli [38] = test: Antimicrobial activity against ESBL producing Escherichia coli 133 isolate; assay type: functional
Klebsiella pneumoniae [39] = test: Antimicrobial activity against ESBL producing Klebsiella pneumoniae 270 isolate infected thigh infection model ICR mouse; assay type: functional, Thigh muscle; method in brief: as §1
Escherichia coli [40] = test: Antimicrobial activity against ESBL producing Escherichia coli 285 isolate infected thigh infection model ICR mouse; assay type: functional, Thigh muscle; method in brief: as §1
Klebsiella pneumoniae [41] = test: Antimicrobial activity against ESBL producing Klebsiella pneumoniae 262 isolate; assay type: functional
Klebsiella pneumoniae [42] = test: Antimicrobial activity against ESBL producing Klebsiella pneumoniae 256 isolate infected thigh infection model ICR mouse; assay type: functional, Thigh muscle; method in brief: as §1
Escherichia coli [43] = test: Antimicrobial activity against ESBL producing Escherichia coli 285 isolate; assay type: functional
Klebsiella pneumoniae [44] = test: Antimicrobial activity against ESBL producing Klebsiella pneumoniae 258 isolate; assay type: functional
Escherichia coli [45] = test: Antimicrobial activity against ESBL producing Escherichia coli 322 isolate infected thigh infection model ICR mouse; assay type: functional, Thigh muscle; method in brief: as §1
Escherichia coli [46] = test: Antimicrobial activity against ESBL producing Escherichia coli 118 isolate; assay type: functional
Escherichia coli [47] = test: Antimicrobial activity against ESBL producing Escherichia coli 311 isolate; assay type: functional
Escherichia coli [48] = test: Antimicrobial activity against ESBL producing Escherichia coli 130 isolate infected thigh infection model ICR mouse; assay type: functional, Thigh muscle; method in brief: as §1
Klebsiella pneumoniae [49] = test: Antimicrobial activity against ESBL producing Klebsiella pneumoniae 225 isolate; assay type: functional
Escherichia coli [50] = test: Antimicrobial activity against ESBL producing Escherichia coli 312 isolate infected thigh infection model ICR mouse; assay type: functional, Thigh muscle; method in brief: as §1
Escherichia coli [51] = test: Antimicrobial activity against ESBL producing Escherichia coli 315 isolate; assay type: functional
Klebsiella pneumoniae [52] = test: Bacteriostasis activity against ESBL producing Klebsiella pneumonia 262 isolate at up to 1.5 ug/ml; assay type: functional
Klebsiella pneumoniae [53] = test: Antimicrobial activity against ESBL producing Klebsiella pneumoniae 60 isolate infected thigh infection model ICR mouse; assay type: functional, Thigh muscle; method in brief: as §1
Klebsiella pneumoniae [54] = test: Antimicrobial activity against ESBL producing Klebsiella pneumoniae 268 isolate; assay type: functional
Klebsiella pneumoniae [55] = test: Antimicrobial activity against ESBL producing Klebsiella pneumoniae 254 isolate; assay type: functional
Escherichia coli [56] = test: Antimicrobial activity against Escherichia coli 120 isolate infected thigh infection model ICR mouse; assay type: functional, Thigh muscle; method in brief: as §1
Escherichia coli [57] = test: Antimicrobial activity against ESBL producing Escherichia coli 243 isolate infected thigh infection model ICR mouse; assay type: functional, Thigh muscle; method in brief: as §1
Klebsiella pneumoniae [58] = test: Antimicrobial activity against ESBL producing Klebsiella pneumoniae 265 isolate infected thigh infection model ICR mouse; assay type: functional, Thigh muscle; method in brief: as §1
Klebsiella pneumoniae [59] = test: Activity against ESBL producing Klebsiella pneumonia 262 isolate at up to 4 ug/ml; assay type: functional
Escherichia coli [60] = test: Antimicrobial activity against ESBL producing Escherichia coli 312 isolate; assay type: functional
Klebsiella pneumoniae [61] = test: Antimicrobial activity against ESBL producing Klebsiella pneumoniae 257 isolate; assay type: functional
Escherichia coli [62] = test: Antimicrobial activity against ESBL producing Escherichia coli 320 isolate infected thigh infection model ICR mouse; assay type: functional, Thigh muscle; method in brief: as §1
Klebsiella pneumoniae [63] = test: Antimicrobial activity against ESBL producing Klebsiella pneumoniae 270 isolate; assay type: functional
Klebsiella pneumoniae [64] = test: Antimicrobial activity against ESBL producing Klebsiella pneumoniae 258 isolate infected thigh infection model ICR mouse; assay type: functional, Thigh muscle; method in brief: as §1
Escherichia coli [65] = test: Antimicrobial activity against Escherichia coli 120 isolate; assay type: functional
Klebsiella pneumoniae [66] = test: Antimicrobial activity against ESBL producing Klebsiella pneumoniae 263 isolate infected thigh infection model ICR mouse; assay type: functional, Thigh muscle; method in brief: as §1
Escherichia coli [67] = test: Antimicrobial activity against ESBL producing Escherichia coli 322 isolate; assay type: functional
Klebsiella pneumoniae [68] = test: Antimicrobial activity against ESBL producing Klebsiella pneumoniae 259 isolate infected thigh infection model ICR mouse; assay type: functional, Thigh muscle; method in brief: as §1

C[C@@H](O)[C@H]1C(=O)N2C(C(=O)O)=C(S[C@@H]3CN[C@H](C(=O)Nc4cccc(C(=O)O)c4)C3)[C@H](C)[C@H]12
MIC (Klebsiella pneumoniae [1]): 8 µg/mL (≈ 16.8 µM)
MIC (Klebsiella pneumoniae [2]): 0.094 µg/mL (≈ 0.198 µM)
fT>MIC (Escherichia coli [3]): 90%
MIC (Escherichia coli [4]): 8 ng/mL (≈ 0.0168 µM)
fT>MIC (Klebsiella pneumoniae [5]): 0%
MIC (Klebsiella pneumoniae [6]): 0.012 µg/mL (≈ 0.0252 µM)
MIC (Klebsiella pneumoniae [7]): 2 µg/mL (≈ 4.21 µM)
fT>MIC (Klebsiella pneumoniae [8]): 10%
MIC (Klebsiella pneumoniae [9]): 32 µg/mL (≈ 67.3 µM)
fT>MIC (Klebsiella pneumoniae [10]): 30%
MIC (Escherichia coli [11]): 1 µg/mL (≈ 2.1 µM)
MIC (Klebsiella pneumoniae [12]): 4 µg/mL (≈ 8.41 µM)
fT>MIC (Klebsiella pneumoniae [13]): 0%
MIC (Klebsiella pneumoniae [14]): 1 µg/mL (≈ 2.1 µM)
fT>MIC (Klebsiella pneumoniae [15]): 47%
fT>MIC (Klebsiella pneumoniae [16]): 20%
MIC (Klebsiella pneumoniae [17]): 16 µg/mL (≈ 33.6 µM)
MIC (Escherichia coli [18]): 0.064 µg/mL (≈ 0.135 µM)
MIC (Klebsiella pneumoniae [19]): 0.5 µg/mL (≈ 1.05 µM)
MIC (Klebsiella pneumoniae [20]): 128 µg/mL (≈ 269 µM)
fT>MIC (Klebsiella pneumoniae [21]): 0%
fT>MIC (Klebsiella pneumoniae [22]): 60%
fT>MIC (Escherichia coli [23]): 77%
fT>MIC (Escherichia coli [24]): 10%
fT>MIC (Escherichia coli [25]): 90%
fT>MIC (Escherichia coli [26]): 93%
fT>MIC (Klebsiella pneumoniae [27]): 0%
MIC (Escherichia coli [28]): 0.012 µg/mL (≈ 0.0252 µM)
MIC (Escherichia coli [29]): 0.064 µg/mL (≈ 0.135 µM)
MIC (Escherichia coli [30]): 0.5 µg/mL (≈ 1.05 µM)
fT>MIC (Klebsiella pneumoniae [31]): 0%
MIC (Klebsiella pneumoniae [32]): 0.094 µg/mL (≈ 0.198 µM)
fT>MIC (Escherichia coli [33]): 67%
fT>MIC (Escherichia coli [34]): 23%
fT>MIC (Klebsiella pneumoniae [35]): 60%
fT>MIC (Klebsiella pneumoniae [36]): 87%
MIC (Klebsiella pneumoniae [37]): 8 µg/mL (≈ 16.8 µM)
MIC (Escherichia coli [38]): 1.5 µg/mL (≈ 3.15 µM)
fT>MIC (Klebsiella pneumoniae [39]): 40%
fT>MIC (Escherichia coli [40]): 80%
MIC (Klebsiella pneumoniae [41]): 64 µg/mL (≈ 135 µM)
fT>MIC (Klebsiella pneumoniae [42]): 0%
MIC (Escherichia coli [43]): 0.023 µg/mL (≈ 0.0484 µM)
MIC (Klebsiella pneumoniae [44]): 16 µg/mL (≈ 33.6 µM)
fT>MIC (Escherichia coli [45]): 90%
MIC (Escherichia coli [46]): 0.012 µg/mL (≈ 0.0252 µM)
MIC (Escherichia coli [47]): 4 µg/mL (≈ 8.41 µM)
fT>MIC (Escherichia coli [48]): 30%
MIC (Klebsiella pneumoniae [49]): 0.016 µg/mL (≈ 0.0336 µM)
fT>MIC (Escherichia coli [50]): 53%
MIC (Escherichia coli [51]): 0.032 µg/mL (≈ 0.0673 µM)
MIC (Klebsiella pneumoniae [52]): 1.5 µg/mL (≈ 3.15 µM)
fT>MIC (Klebsiella pneumoniae [53]): 90%
MIC (Klebsiella pneumoniae [54]): 0.25 µg/mL (≈ 0.526 µM)
MIC (Klebsiella pneumoniae [55]): 16 µg/mL (≈ 33.6 µM)
fT>MIC (Escherichia coli [56]): 77%
fT>MIC (Escherichia coli [57]): 67%
fT>MIC (Klebsiella pneumoniae [58]): 40%
MIC (Klebsiella pneumoniae [59]): 4 µg/mL (≈ 8.41 µM)
MIC (Escherichia coli [60]): 0.19 µg/mL (≈ 0.4 µM)
MIC (Klebsiella pneumoniae [61]): 16 µg/mL (≈ 33.6 µM)
fT>MIC (Escherichia coli [62]): 40%
MIC (Klebsiella pneumoniae [63]): 0.5 µg/mL (≈ 1.05 µM)
fT>MIC (Klebsiella pneumoniae [64]): 0%
MIC (Escherichia coli [65]): 0.03 µg/mL (≈ 0.0631 µM)
fT>MIC (Klebsiella pneumoniae [66]): 0%
MIC (Escherichia coli [67]): 0.012 µg/mL (≈ 0.0252 µM)
fT>MIC (Klebsiella pneumoniae [68]): 0%
